Measured values reported in ChEMBL document CHEMBL1165998, “Antihyperglycemic effect of catalpol in streptozotocin-induced diabetic rats” (2010).
Activity calls are given as the source filed them. The calls are words filed in the database; no cut-off is given here.

Assays:
[1] = tested on: Rattus norvegicus; assay: Antihyperglycemic effect in streptozotocin-induced diabetic Wistar rat assessed as reduction of plasma glucose level at 0.1 mg/kg, iv bolus after 30 mins; type: functional, organism-based; parameters: dose 0.1 mg/kg
How it was run: (§1)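 STZ (60 mg/kg) given to fasted rats; animals with plasma glucose of 20 mmol/L or more plus diabetic features were used two weeks later. Fasted rats got an i.v. bolus of catalpol in normal saline (0.01–0.15 mg/kg) or vehicle. Tail-vein blood was drawn under pentobarbital at 30 min. Glucose was read enzymatically in duplicate, and activity was calculated as [(Gi−Gt)/Gi]×100%. n=8 per group.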

[2] = tested on: Rattus norvegicus; assay: Antihyperglycemic effect in iv bolus dosed streptozotocin-induced diabetic Wistar rat assessed as reduction of plasma glucose level after 30 mins; type: functional, organism-based; how it was run: as §1
[3] = tested on: Rattus norvegicus; assay: Antihyperglycemic effect in streptozotocin-induced diabetic Wistar rat assessed as reduction of plasma glucose level at 0.15 mg/kg, iv bolus after 30 mins; type: functional, organism-based; parameters: dose 0.15 mg/kg; how it was run: as §1
[4] = tested on: Rattus norvegicus; assay: Antihyperglycemic effect in streptozotocin-induced diabetic Wistar rat assessed as reduction of plasma glucose level at 0.1 mg/kg, iv bolus after 30 mins relative to untreated control; type: functional; parameters: scale not given: the % may be the effect or the level left; how it was run: as §1
[5] = tested on: Rattus norvegicus; assay: Antihyperglycemic effect in streptozotocin-induced diabetic Wistar rat assessed as reduction of plasma glucose level at 0.01 mg/kg, iv bolus after 30 mins relative to untreated control; type: functional; parameters: scale not given: the % may be the effect or the level left; how it was run: as §1
[6] = tested on: Soleus muscle; assay: Increase in uptake of 2-[1-14C]-deoxy-D-glucose in streptozotocin-induced diabetic Wistar rat isolated soleus muscle after 30 mins by beta counter; type: functional, tissue-based
How it was run: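 Soleus strips came from STZ-diabetic rats. They were preincubated 30 min in KRBB (pH 7.4, 37 °C, 1 mmol/L glucose, 1% BSA, 5% CO2/O2), then exposed 30 min to test agent (10-8–10-6 M). Next came 5 min with 2-[1-14C]-deoxy-D-glucose (1 µCi/mL). Tissue was digested in NaOH and counted by β-counter. Non-specific uptake with 20 µmol/L cytochalasin B was subtracted. n=8.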

[7] = tested on: Hepatocyte; assay: Increase in glycogen synthesis in streptozotocin-induced diabetic Wistar rat hepatocyte assessed as [U14C]glucose incorporation in to glycogen […] by ethanol precipitation assay; type: functional, cell-based
How it was run: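 Hepatocytes from STZ-diabetic rats were isolated by collagenase perfusion (>90% viable by trypan blue). After 30 min preincubation in KRBB at 37 °C, they were incubated with [U-14C]-glucose (0.25 µCi/mL) plus test agent (10-8–10-6 M) for 1 h with shaking. Glycogen label was measured by ethanol precipitation and expressed as pmol/mg protein. n=8; compared against vehicle blanks.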

[8] = tested on: Rattus norvegicus; assay: Antihyperglycemic effect in normal Wistar rat assessed as attenuation of increase of plasma glucose level at 0.1 mg/kg, iv bolus measured 5 mins after intravenous glucose challenge test
[9] = tested on: Rattus norvegicus; assay: Antihyperglycemic effect in normal Wistar rat assessed as attenuation of increase of plasma glucose level at 0.1 mg/kg, iv bolus measured 20 mins after intravenous glucose challenge test
[10] = tested on: Rattus norvegicus; assay: Antihyperglycemic effect in normal Wistar rat assessed as attenuation of increase of plasma glucose level at 0.1 mg/kg, iv bolus measured 30 mins after intravenous glucose challenge test
[11] = tested on: Rattus norvegicus; assay: Antihyperglycemic effect in streptozotocin-induced diabetic Wistar rat assessed as reduction of plasma glucose level at 100 mg/kg, po relative to untreated control; parameters: scale not given: the % may be the effect or the level left

Structure (SMILES)	Activity [1]	Activity [2]	Activity [3]	Activity [4] [%]	Activity [5] [%]	Activity [6]	Activity [7]	Activity [8]	Activity [9]	Activity [10]	Activity [11] [%]
OC[C@H]1O[C@@H](O[C@@H]2OC=C[C@H]3[C@H](O)[C@@H]4O[C@]4(CO)[C@@H]23)[C@H](O)[C@@H](O)[C@@H]1O [CATALPOL]	Active	Dose-dependent effect	Active	24.33	8.53	Dose-dependent effect	Dose-dependent effect	Active	Active	inactive	
CN(C)C(=N)NC(=N)N [METFORMIN]											32
